Assay results: paper PMC7993273 (Clinical and Translational Science, 2021)
“And” between values parts separate entries of the source, which are not always exact repeats. Equal values may be shown once.

Columns and labels:
Population PK model = format: in vivo, human
[1] = cited from earlier work
[2] = Exposure at the 480-mg dose in HVs, study BGB-3111-106; format: in vivo, human
[3] = format: in vivo, human; details: 160 mg b.i.d.
Procedure, shortened: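 Final population PK model built from 4,925 plasma samples from 632 healthy volunteers and B-cell malignancy patients, on oral doses of 20–320 mg q.d. or b.i.d. Plasma levels were measured by validated HPLC-MS/MS (LLOQ 1 ng/mL). Steady-state AUCss, Cmax,ss and Cmin,ss were simulated for repeated 160 mg b.i.d. dosing, comparing 5th/95th-percentile covariate values against a median-covariate typical patient.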

[4] = oral, patients with B-cell malignancies

Ka, final model estimate (95% CI) (Population PK model; absorption rate constant): 0.526 (0.525, 0.526) 1/hour | D1, bootstrap estimate median (2.5–97.5 percentiles) (Population PK model; bootstrap of 1,000 datasets): 1.114 (0.974, 1.265) hour | IIV D1, bootstrap estimate median (2.5–97.5 percentiles) (Population PK model; bootstrap of 1,000 datasets): 62.2 (51.9, 72.4) | IIV Q/F, bootstrap estimate median (2.5–97.5 percentiles) (Population PK model; bootstrap of 1,000 datasets): 103 (83.9, 118) | IIV Vc/F, bootstrap estimate median (2.5–97.5 percentiles) (Population PK model; bootstrap of 1,000 datasets): 39.2 (25.9, 57.8) | IIV Vp/F, bootstrap estimate median (2.5–97.5 percentiles) (Population PK model; bootstrap of 1,000 datasets): 80.4 (58.9, 94.6) | IOV D1, bootstrap estimate median (2.5–97.5 percentiles) (Population PK model; bootstrap of 1,000 datasets): 62.2 (51.9, 72.4) | IOV Vc/F, bootstrap estimate median (2.5–97.5 percentiles) (Population PK model; bootstrap of 1,000 datasets): 65.9 (49.4, 76.8) | Ka, bootstrap estimate median (2.5–97.5 percentiles) (Population PK model; bootstrap of 1,000 datasets): 0.524 (0.481, 0.591) 1/hour | Q/F, bootstrap estimate median (2.5–97.5 percentiles) (Population PK model; bootstrap of 1,000 datasets): 25.6 (19.9, 32.3) L/hour | Vc/F, bootstrap estimate median (2.5–97.5 percentiles) (Population PK model; bootstrap of 1,000 datasets): 115 (88.4, 151) L | Vp/F, bootstrap estimate median (2.5–97.5 percentiles) (Population PK model; bootstrap of 1,000 datasets): 363 (274, 513) L | CL/F (HV), bootstrap estimate median (2.5–97.5 percentiles) (Population PK model; bootstrap of 1,000 datasets, healthy volunteers): 119 (110, 127) L/hour | CL/F (patient), bootstrap estimate median (2.5–97.5 percentiles) (Population PK model; bootstrap of 1,000 datasets, patient): 169 (162, 178) L/hour | effect of co-administration with PPIs and other ARAs on the PKs (Population PK model; covariate analysis, patients in clinical studies): did not appear to significantly impact | D1, final model estimate (95% CI) (Population PK model; duration of zero-order absorption into the depot compartment): 1.13 hour and 1.128 (1.125, 1.131) hour | coefficient of variance of elimination t 1/2 (Population PK model; final population PK model): 40.0% | CL/F (HV), final model estimate (95% CI) (Population PK model; healthy volunteers): 118 (107, 130) L/hour | Q/F, final model estimate (95% CI) (Population PK model; human, in vivo): 26.5 L/hour and 26.5 (26.3, 26.7) L/hour | Vc/F, final model estimate (95% CI) (Population PK model; human, in vivo): 112 L and 112 (111, 113) L | Vp/F, final model estimate (95% CI) (Population PK model; human, in vivo): 345 L and 345 (343, 347) L | half-life (Population PK model; human, plasma, oral): 3.44 h | IIV D1, final model estimate (95% CI) (Population PK model; interindividual variability): 62.3 (57.1, 67.1) | IIV Q/F, final model estimate (95% CI) (Population PK model; interindividual variability): 102 (97.8, 106) | IIV Vc/F, final model estimate (95% CI) (Population PK model; interindividual variability): 37.1 (NA, 53.1) | IIV Vp/F, final model estimate (95% CI) (Population PK model; interindividual variability): 86.4 (71.3, 99.3) | IIV estimated for CL/F (Population PK model; interindividual variability): 36.7% | IIV estimated for Vc/F (Population PK model; interindividual variability): 37.1% | IOV Vc/F, final model estimate (95% CI) (Population PK model; interoccasion variability): 67.5 (66.8, 68.3) | AUC ([3]; human, plasma, oral, 160 mg, total daily AUC, typical patient): 1890 ng·h/mL
SMILES: C=CC(=O)N1CCC([C@@H]2CCNc3c(C(N)=O)c(-c4ccc(Oc5ccccc5)cc4)nn32)CC1 [zanubrutinib, Zanubrutinib]
absorption rate constant (Population PK model; typical patient with ALT of 18 U/L): 0.526 hour^‐1 | CL/F (patient), final model estimate (95% CI) (Population PK model; typical patient with B-cell malignancy, ALT 18 U/L): 170 L/hour and 170 (169, 170) L/hour | systemic accumulation after multiple-dose administration ([1]; 40 mg to 320 mg q.d. and 160 mg b.i.d.): limited systemic accumulation | dose dependence of Cmax and AUC0–∞ ([1]; doses from 40 mg to 320 mg): dose‐proportional increase | mean terminal elimination half-life (t 1/2) [1, 4]: 2 to 4 h | median time to peak plasma concentration (Tmax) [1, 4]: 2 h | dose dependence of exposure at the 480-mg dose [2]: less than dose‐proportional increase in exposure | magnitude of effect of ALT on AUCss [3]: < 15% | magnitude of effect of ALT on Cmax,ss [3]: < 10% | magnitude of effect of ALT on Cmin,ss [3]: < 30%
